Source: paper PMC5436510 (Theranostics, 2017)
Blank lines part the entries; values can stand above or below the compound they belong to. Square brackets hold non-standard residues; d marks the D form. Peptide text beside a SMILES is read from it.

Legend:
U87MG cells = U87MG cells (Homo sapiens, UniProt P05106+P06756); test: Confocal cellular uptake of peptide-RhB conjugates; assay type: cell-based; settings: confocal imaging, incubation up to 4 h
Procedure, shortened: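 Cells were seeded on confocal dishes at 3×10^5 per well and left 24 h to attach. Cells were washed three times with PBS (pH 7.4), imaged by laser confocal microscopy, and uptake at 2 h was quantified as mean fluorescence intensity.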

[1] = system: U87MG, MDA-MB-231, HepG2 and L02 cells; test: Transwell cell migration assay; assay type: cell-based, Human; settings: peptides 40μM for 24 h, transwell 12 hours
Procedure, shortened: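 Cells at 60–70% confluence in 6-well plates were exposed to peptides (40 μM) for 24 h. They were then detached and 5×10^5 cells placed in transwell upper chambers, in triplicate, over DMEM + 10% FBS. After 12 h, unmigrated cells were swabbed off. Membranes were fixed in methanol and stained with 0.1% crystal violet, 30 min each. The dye was eluted with 33% acetic acid and read at OD570. % migration = treated/control OD570 × 100.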

αvβ3 integrin = αvβ3 integrin (Homo sapiens, UniProt P05106+P06756); test: MicroScale Thermophoresis; assay type: binding
Chain of αvβ3 integrin (P06756 31-889): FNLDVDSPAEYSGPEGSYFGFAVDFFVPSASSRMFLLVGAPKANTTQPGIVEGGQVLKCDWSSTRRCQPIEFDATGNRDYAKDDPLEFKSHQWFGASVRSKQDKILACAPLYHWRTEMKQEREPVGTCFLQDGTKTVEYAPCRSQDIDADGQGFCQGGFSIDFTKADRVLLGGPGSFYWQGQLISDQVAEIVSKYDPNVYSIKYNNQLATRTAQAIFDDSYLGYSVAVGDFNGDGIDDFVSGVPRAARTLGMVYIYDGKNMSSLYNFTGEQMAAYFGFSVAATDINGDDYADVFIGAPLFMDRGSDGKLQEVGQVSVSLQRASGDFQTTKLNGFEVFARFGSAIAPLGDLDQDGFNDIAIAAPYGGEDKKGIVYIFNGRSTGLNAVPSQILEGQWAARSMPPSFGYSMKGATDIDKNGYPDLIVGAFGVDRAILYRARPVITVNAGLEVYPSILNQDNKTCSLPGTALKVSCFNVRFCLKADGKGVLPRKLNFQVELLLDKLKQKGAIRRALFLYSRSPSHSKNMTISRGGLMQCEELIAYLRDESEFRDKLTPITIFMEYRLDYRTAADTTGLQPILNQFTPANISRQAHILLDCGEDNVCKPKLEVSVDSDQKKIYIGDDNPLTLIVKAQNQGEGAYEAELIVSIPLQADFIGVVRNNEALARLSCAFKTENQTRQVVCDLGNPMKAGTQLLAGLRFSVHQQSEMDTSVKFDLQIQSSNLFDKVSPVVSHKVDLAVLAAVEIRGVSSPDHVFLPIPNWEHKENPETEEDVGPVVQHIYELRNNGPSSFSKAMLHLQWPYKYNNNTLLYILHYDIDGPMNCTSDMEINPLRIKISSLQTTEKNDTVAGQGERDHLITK
Chain of αvβ3 integrin (P06756 891-1048): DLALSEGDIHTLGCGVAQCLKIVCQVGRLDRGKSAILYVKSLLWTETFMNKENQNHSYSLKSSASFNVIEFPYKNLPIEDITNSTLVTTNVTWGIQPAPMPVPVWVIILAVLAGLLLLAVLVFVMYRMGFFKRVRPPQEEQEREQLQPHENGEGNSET
Chain of αvβ3 integrin (P05106 27-788): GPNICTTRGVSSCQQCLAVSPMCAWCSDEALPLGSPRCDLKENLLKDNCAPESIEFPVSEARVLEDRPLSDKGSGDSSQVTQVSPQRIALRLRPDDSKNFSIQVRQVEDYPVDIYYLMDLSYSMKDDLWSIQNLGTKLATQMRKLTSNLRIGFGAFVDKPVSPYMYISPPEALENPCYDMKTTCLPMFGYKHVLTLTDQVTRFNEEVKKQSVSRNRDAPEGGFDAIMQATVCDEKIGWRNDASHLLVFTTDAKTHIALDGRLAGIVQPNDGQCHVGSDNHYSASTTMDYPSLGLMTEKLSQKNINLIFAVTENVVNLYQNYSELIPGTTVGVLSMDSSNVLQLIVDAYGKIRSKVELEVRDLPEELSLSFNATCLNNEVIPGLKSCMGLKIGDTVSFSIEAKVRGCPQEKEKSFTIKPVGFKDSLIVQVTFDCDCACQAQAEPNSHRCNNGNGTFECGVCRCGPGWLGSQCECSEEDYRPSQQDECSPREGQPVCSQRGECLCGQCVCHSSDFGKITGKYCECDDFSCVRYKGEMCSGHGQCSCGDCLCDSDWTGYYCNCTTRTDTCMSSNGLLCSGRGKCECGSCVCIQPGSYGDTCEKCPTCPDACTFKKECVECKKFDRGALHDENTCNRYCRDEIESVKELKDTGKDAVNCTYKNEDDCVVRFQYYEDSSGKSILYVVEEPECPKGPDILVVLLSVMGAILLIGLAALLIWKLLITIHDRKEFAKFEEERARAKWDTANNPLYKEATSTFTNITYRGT

[2] = system: p-FAK, p-PI3K, p-Ras in U87MG cells; test: Western blot of αvβ3 downstream signalling; assay type: cell-based, Human; settings: 64μg /mL for 48 h
U87MG-tumor-bearing mice = test: In vivo antitumor study of peptide-Dox conjugates; design: species or system nude mice
Procedure, shortened: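 Female nude mice aged 6–7 weeks were inoculated s.c. in the axillary fossa with 1×10^7 U87MG cells. On day 7 they were split into five groups of 10. Saline, free Dox or peptide-Dox conjugates were given i.v. via the tail vein every other day for 7 doses, each equal to 5 mg/kg Dox. Body weight and caliper tumor volume, V = π/6·length·width², were recorded, along with survival.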

Chain of U87MG cells (P06756 31-1048): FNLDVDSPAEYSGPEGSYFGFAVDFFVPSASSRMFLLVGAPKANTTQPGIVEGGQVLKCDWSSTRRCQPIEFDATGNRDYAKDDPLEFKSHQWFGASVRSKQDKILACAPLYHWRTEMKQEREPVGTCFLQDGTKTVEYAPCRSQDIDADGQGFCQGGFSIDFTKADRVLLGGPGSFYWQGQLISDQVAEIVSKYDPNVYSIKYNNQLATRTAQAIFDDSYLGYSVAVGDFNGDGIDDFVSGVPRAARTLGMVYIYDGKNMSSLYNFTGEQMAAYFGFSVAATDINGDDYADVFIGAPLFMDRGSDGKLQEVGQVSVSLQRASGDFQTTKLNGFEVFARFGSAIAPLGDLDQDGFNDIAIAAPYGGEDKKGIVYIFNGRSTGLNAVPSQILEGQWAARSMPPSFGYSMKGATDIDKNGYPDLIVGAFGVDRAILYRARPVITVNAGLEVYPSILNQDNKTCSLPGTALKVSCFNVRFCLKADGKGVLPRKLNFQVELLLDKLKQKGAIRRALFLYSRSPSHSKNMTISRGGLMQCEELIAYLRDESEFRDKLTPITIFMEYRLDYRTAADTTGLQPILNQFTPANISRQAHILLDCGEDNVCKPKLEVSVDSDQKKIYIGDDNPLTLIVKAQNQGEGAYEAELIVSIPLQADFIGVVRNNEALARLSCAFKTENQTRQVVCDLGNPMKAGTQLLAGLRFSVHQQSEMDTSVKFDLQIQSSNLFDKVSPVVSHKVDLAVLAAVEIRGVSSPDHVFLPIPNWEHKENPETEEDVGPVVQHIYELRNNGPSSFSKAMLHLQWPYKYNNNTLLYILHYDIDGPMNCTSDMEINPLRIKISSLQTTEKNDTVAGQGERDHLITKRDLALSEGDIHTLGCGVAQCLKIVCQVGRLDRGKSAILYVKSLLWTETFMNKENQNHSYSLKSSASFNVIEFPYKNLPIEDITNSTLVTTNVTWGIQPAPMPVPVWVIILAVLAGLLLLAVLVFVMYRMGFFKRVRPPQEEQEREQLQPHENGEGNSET
Chain of U87MG cells (P05106 27-788): as the sequence (P05106 27-788) above

cellular uptake (RhB fluorescence) (U87MG cells): no fluorescence was observed
SMILES: CCN(CC)c1ccc2c(-c3ccccc3C(=O)O)c3ccc(=[N+](CC)CC)cc-3oc2c1 [RhB, Rhodamine B]

SMILES: CCN(CC)CCNC(=O)c1c(C)[nH]c(/C=C2\C(=O)Nc3ccc(F)cc32)c1C [Sunitinib]
cell migration compared with the controls [1]: strong inhibition on cell migration

SMILES: CC(=O)O[C@H]1C(=O)[C@@]2(C)[C@H]([C@H](OC(=O)c3ccccc3)[C@]3(O)C[C@H](OC(=O)[C@H](O)[C@@H](NC(=O)c4ccccc4)c4ccccc4)C(C)=C1C3(C)C)[C@]1(OC(C)=O)CO[C@@H]1C[C@@H]2O [PTX]
cell migration compared with the controls [1]: strong inhibition on cell migration

Kd (αvβ3 integrin): 33.6 ± 4.56 nM
SMILES: N=C(N)NCCC[C@H](N)C(=O)N[C@@H](Cc1c[nH]c2ccccc12)C(=O)N[C@H](CCCNC(=N)N)C(=O)O [RWr] (H-Arg-Trp-[dR]-OH)

SMILES: CSCC[C@H](NC(=O)[C@H](CC(N)=O)NC(=O)[C@@H](CCCNC(=N)N)NC(=O)[C@H](Cc1c[nH]c2ccccc12)NC(=O)[C@@H](N)CCCNC(=N)N)C(=O)O [RWrNM] (H-RW[dR]NM-OH)
Kd (αvβ3 integrin): 8.61 ± 1.35 nM

SMILES: N=C(N)NCCC[C@@H]1NC(=O)[C@H](CCCCN)NC(=O)[C@@H](Cc2ccc(O)cc2)NC(=O)[C@H](CC(=O)O)NC(=O)CNC1=O [c(RGDyK)]
cell migration compared with the controls [1]: obvious decrease in cell migration
levels of phosphorylated signalling proteins [2]: decreased the levels of p-FAK, p-PI3K, and p-Ras proteins

SMILES: COc1cccc2c1C(=O)c1c(O)c3c(c(O)c1C2=O)C[C@@](O)(C(=O)CO)C[C@@H]3O[C@H]1C[C@H](N)[C@H](O)[C@H](C)O1 [Dox, doxorubicin]
survival rate (in words) (U87MG-tumor-bearing mice; 15-day treatment): lowest survival rate
body weight (U87MG-tumor-bearing mice; 15-day treatment, dose 5mg/kg of Dox): continual decrease in body weight
histopathology (H&E) toxicity in organs (U87MG-tumor-bearing mice; after the 15-day treatment): obvious cardiotoxicity and hepatotoxicity
